Laboratory results taken from ChEMBL document CHEMBL1156058, “Discovery of disubstituted phenanthrene imidazoles as potent, selective and orally active mPGES-1 inhibitors” (Bioorg Med Chem Lett, 2009).
Calls of active or inactive are those of the source. No cut-off for these calls is given here.

How the values were obtained:
[1] = target: T1, Prostaglandin E synthase (Homo sapiens, UniProt O14684); assay: Displacement of [3H]PGH2 from human recombinant PGES1 expressed in CHOK1 cells; assay type: cell-based, CHO-K1
T1 sequence (O14684 whole entry): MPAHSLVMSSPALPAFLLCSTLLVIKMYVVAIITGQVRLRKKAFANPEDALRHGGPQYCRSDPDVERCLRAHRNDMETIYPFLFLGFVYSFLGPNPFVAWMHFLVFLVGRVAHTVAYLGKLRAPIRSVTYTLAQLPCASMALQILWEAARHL

[2] = tested on: Blood; assay: Inhibition of PGE2 production in LPS-stimulated human whole blood; assay type: functional, tissue-based
[3] = Oral bioavailability in rat at 20 mg/kg administered as single dose; assay type: ADME, organism-based; details: in vivo
[4] = Half life in rat at 5 mg/kg, iv administered as single dose; assay type: ADME, organism-based; parameters: dose 5 mg/kg, route intravenous; details: in vivo
[5] = Metabolic stability in rat liver hepatocytes assessed as compound remaining after 2 hrs; assay type: ADME, cell-based, Hepatocyte; details: read-out: Stability
Outline: (§1)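 Compound incubated with hepatocytes (rat or human) for 2 h at 37 °C; read-out is % parent compound remaining; values are means of at least two experiments.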

[6] = Metabolic stability in human liver hepatocytes assessed as compound remaining after 2 hrs; assay type: ADME, cell-based, Hepatocyte; details: read-out: Stability; outline: as §1
[7] = target: T2, Thromboxane-A synthase (Homo sapiens, UniProt P24557); assay: Inhibition of TX synthase
T2 sequence (P24557 whole entry): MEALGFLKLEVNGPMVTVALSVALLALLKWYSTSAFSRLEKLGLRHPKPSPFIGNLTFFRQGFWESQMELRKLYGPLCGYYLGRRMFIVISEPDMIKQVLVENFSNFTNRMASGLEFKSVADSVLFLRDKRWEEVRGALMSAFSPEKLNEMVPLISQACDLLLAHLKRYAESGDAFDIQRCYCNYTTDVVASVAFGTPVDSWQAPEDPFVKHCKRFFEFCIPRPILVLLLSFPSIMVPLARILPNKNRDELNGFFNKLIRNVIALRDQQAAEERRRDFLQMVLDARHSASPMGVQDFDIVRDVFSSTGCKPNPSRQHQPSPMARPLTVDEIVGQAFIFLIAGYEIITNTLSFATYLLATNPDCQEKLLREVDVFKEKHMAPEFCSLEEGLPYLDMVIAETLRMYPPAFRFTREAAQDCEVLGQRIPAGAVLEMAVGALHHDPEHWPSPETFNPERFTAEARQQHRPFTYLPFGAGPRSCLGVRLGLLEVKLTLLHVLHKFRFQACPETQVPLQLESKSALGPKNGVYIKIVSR

[8] = target: Prostaglandin E synthase 2 (Homo sapiens, UniProt Q9H7Z7); assay: Inhibition of human PGES2
Prostaglandin E synthase 2, sequence (Q9H7Z7 whole entry): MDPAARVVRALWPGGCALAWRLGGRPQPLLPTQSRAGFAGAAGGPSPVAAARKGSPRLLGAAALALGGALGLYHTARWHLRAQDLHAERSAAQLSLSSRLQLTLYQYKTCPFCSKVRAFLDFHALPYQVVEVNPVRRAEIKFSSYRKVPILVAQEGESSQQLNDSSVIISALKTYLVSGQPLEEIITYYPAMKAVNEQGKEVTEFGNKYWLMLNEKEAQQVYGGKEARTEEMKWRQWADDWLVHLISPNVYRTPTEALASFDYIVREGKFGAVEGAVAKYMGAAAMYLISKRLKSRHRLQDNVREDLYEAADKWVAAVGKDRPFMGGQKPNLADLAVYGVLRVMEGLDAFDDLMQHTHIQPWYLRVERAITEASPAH

[9] = tested on: A549; assay: Inhibition of PGF2alpha production in human A549 cells in presence of 50% fetal bovine serum; assay type: functional, cell-based
[10] = Inhibition of PGES1 in guinea pig whole blood; assay type: tissue-based; details: Cavia porcellus
[11] = Half life in monkey; assay type: ADME, organism-based, Macaca mulatta; details: rhesus monkey, in vivo
[12] = tested on: Cavia porcellus; assay: Analgesic activity against LPS-induced thermal hyperalgesia in po dosed Hartley guinea pig assessed as decrease in paw withdrawal latency administered 1 hr before LPS challenge measured after […]; assay type: functional
[13] = tested on: Blood; assay: Inhibition of PGD2 production in LPS-stimulated human whole blood; assay type: functional, tissue-based
[14] = tested on: Blood; assay: Inhibition of PGI2 production in LPS-stimulated human whole blood; assay type: functional, tissue-based
[15] = tested on: Blood; assay: Inhibition of TXB2 production in LPS-stimulated human whole blood; assay type: functional, tissue-based
[16] = target: T1, Prostaglandin E synthase; assay: Inhibition of mPGES1 in IL-1-beta-stimulated human A549 cells assessed as blockade of PGH2 to PGE2 conversion in presence of 50% fetal bovine serum; assay type: cell-based
[17] = Tmax in rat at 20 mg/kg; assay type: ADME, organism-based; parameters: dose 20 mg/kg; details: in vivo
[18] = tested on: Blood; assay: Inhibition of TXA2 production in human whole blood; assay type: functional, tissue-based

Structure (SMILES)	IC50 [1]	IC50 [2]	half-life [4]	other results
CC(C)(O)c1ccc2c(c1)c1cc(Cl)ccc1c1nc(-c3c(C#N)cccc3C#N)[nH]c21		1400 nM		
CC(C)(O)Cc1ccc2c(c1)c1cc(OCCCC(F)(F)F)ccc1c1nc(-c3c(C#N)cccc3C#N)[nH]c21	1 nM	250 nM	198 min	bioavailability [3]: 85%; remaining at 2 h [5]: 92%; remaining at 2 h [6]: 98%
CC(C)(O)C#Cc1ccc2c(c1)c1cc(C#CC3CC3)ccc1c1nc(-c3c(C#N)cccc3C#N)[nH]c21	1 nM	76 nM	2400 min	
CS(=O)(=O)c1ccc2c(c1)c1cc(Cl)ccc1c1nc(-c3c(C#N)cccc3C#N)[nH]c21		> 10000 nM		
CS(=O)(=O)c1ccc(-c2ccc3c(c2)c2cc(Cl)ccc2c2nc(-c4c(C#N)cccc4C#N)[nH]c32)cc1		410 nM		
CC(C)(O)Cc1ccc2c(c1)c1cc(OCCC3CC3)ccc1c1[nH]c(-c3c(C#N)cc(F)cc3C#N)nc21			138 min	IC50 [7]: 30 µM; IC50 [8]: > 30 µM; bioavailability [3]: 68%; remaining at 2 h [5]: 68%; remaining at 2 h [6]: 81%
N#Cc1cccc(C#N)c1-c1nc2c3ccc(Cl)cc3c3cc(OCCn4cccc4)ccc3c2[nH]1		380 nM		
N#Cc1cccc(C#N)c1-c1nc2c3ccc(Cl)cc3c3ccccc3c2[nH]1			90 min	IC50 [9]: > 40 µM; IC50 [8]: > 30 µM; IC50 [10]: 100 nM; remaining at 2 h [6]: 90%; half-life [11]: 78 min; ED50 [12]: 100 mg/kg
CC(C)(O)C#Cc1ccc2c(c1)c1cc(Cl)ccc1c1nc(-c3c(C#N)cccc3C#N)[nH]c21		200 nM	1200 min	IC50 [9]: > 40 µM; IC50 [7]: 0.8 µM; Activity [13]: inactive; IC50 [8]: > 30 µM; Activity [14]: inactive; remaining at 2 h [5]: 97%; IC50 [10]: 100 nM; remaining at 2 h [6]: 97%; ED50 [12]: 30 mg/kg; IC50 [15]: > 40 µM
N#Cc1cccc(C#N)c1-c1nc2c3ccc(Cl)cc3c3cc(C#Cc4cccnc4)ccc3c2[nH]1		530 nM		
N#Cc1cccc(C#N)c1-c1nc2c3ccc(Cl)cc3c3cc(C#Cc4ccncc4)ccc3c2[nH]1		390 nM		
CC(C)(O)Cc1ccc2c(c1)c1cc(OCC3CC3)ccc1c1nc(-c3c(C#N)cccc3C#N)[nH]c21	3 nM	350 nM	330 min	bioavailability [3]: 36%; remaining at 2 h [6]: > 99%
CC(=O)c1ccc2c(c1)c1cc(C(C)=O)ccc1c1[nH]c(-c3c(F)cccc3Cl)nc21	122 nM			IC50 [16]: > 50 µM
CC(C)(O)Cc1ccc2c(c1)c1cc(Cl)ccc1c1nc(-c3c(C#N)cccc3C#N)[nH]c21	2 nM	250 nM	504 min	Tmax [17]: 1 h
N#Cc1cccc(C#N)c1-c1nc2c3ccc(Cl)cc3c3cc(C#CC4(O)CCCC4)ccc3c2[nH]1		260 nM		
COCC#Cc1ccc2c(c1)c1cc(Cl)ccc1c1nc(-c3c(C#N)cccc3C#N)[nH]c21		1100 nM		
CC(C)(O)CCc1ccc2c(c1)c1cc(Cl)ccc1c1nc(-c3c(C#N)cccc3C#N)[nH]c21		200 nM	840 min	

Second part, led by results:

IC50 [1]	IC50 [2]	Structure (SMILES)	half-life [4]	other results
0.9 nM	220 nM	CC(C)(O)Cc1ccc2c(c1)c1cc(OCCC3CC3)ccc1c1nc(-c3c(C#N)cccc3C#N)[nH]c21	96 min	bioavailability [3]: 76%
3 nM	290 nM	CC(C)COc1ccc2c(c1)c1cc(CC(C)(C)O)ccc1c1nc(-c3c(C#N)cccc3C#N)[nH]c21	78 min	bioavailability [3]: 30%
	150 nM	CC(C)CCOc1ccc2c(c1)c1cc(CC(C)(C)O)ccc1c1[nH]c(-c3c(C#N)cccc3C#N)nc21	288 min	bioavailability [3]: 46%; remaining at 2 h [5]: 8%; remaining at 2 h [6]: 30%
	140 nM	CC(C)(O)Cc1ccc2c(c1)c1cc(OCCC3CC3)ccc1c1nc(-c3c(C#N)cc(F)cc3C#N)[nH]c21		IC50 [9]: > 40 µM; Activity [13]: inactive; Activity [14]: inactive; Activity [18]: inactive; ED50 [12]: 14 mg/kg; IC50 [15]: > 40 µM
	380 nM	N#CCCCOc1ccc2c(c1)c1cc(Cl)ccc1c1nc(-c3c(C#N)cccc3C#N)[nH]c21		
1 nM	370 nM	CCc1ccc2c(c1)c1cc(C#CC(C)(C)O)ccc1c1[nH]c(-c3c(C#N)cccc3C#N)nc21	420 min	
